Laboratory results: ChEMBL document CHEMBL4689842, “EUbOPEN Chemogenomics Library wave 1” (2021)

Tested on: Fibroblast
Test: Multiplex assay against human fibroblast
Assay type: toxicity, cell-based
Summary of the method: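 With compound added, live cells were imaged on a CQ1 microscope at 37°C and 5% CO2; staining with Hoechst33342, BioTracker Green Microtubule Cytoskeleton Dye, MitoTracker Red and Annexin V Alexa Fluor 680 had been done at seeding. The CellPathfinder machine-learning gating scheme split cells into Hoechst high-intensity objects or normal cells, normal cells into healthy, pyknosed or fragmented nuclei, and pyknosed cells into mitotic or apoptotic. The tubulin, mitochondrial-mass and membrane-permeability phenotypes are per cents of healthy-nucleus cells.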

[1] = 12 h, 1 µM, compound concentration 1 uM, replicate 1
[2] = 12 h, 1 µM, compound concentration 1 uM, replicate 2
[3] = 12 h, 10 µM, compound concentration 10 uM, replicate 1
[4] = 12 h, 10 µM, compound concentration 10 uM, replicate 2
[5] = 24 h, 1 µM, compound concentration 1 uM, replicate 1
[6] = 24 h, 1 µM, compound concentration 1 uM, replicate 2
[7] = 24 h, 10 µM, compound concentration 10 uM, replicate 1
[8] = 24 h, 10 µM, compound concentration 10 uM, replicate 2
[9] = 48 h, 1 µM, compound concentration 1 uM, replicate 1
[10] = 48 h, 1 µM, compound concentration 1 uM, replicate 2
[11] = 48 h, 10 µM, compound concentration 10 uM, replicate 1
[12] = 48 h, 10 µM, compound concentration 10 uM, replicate 2

CCn1c(=O)c(-c2ccc(-c3cncs3)cc2Cl)cc2cnc(Nc3ccc(N4CCN(C)CC4)cc3)nc21
Population Apoptotic (%) [1]: 53%
Population Fragmented Nuclei (%) [1]: 26%
Population Healthy Nuclei (%) [1]: 37%
Population Hoechst High Intensity Objects (%) [1]: 17%
Population Membrane Permeable-Phenotype (%) [1]: 15%
Population Mitochondria Different-Phenotype (%) [1]: 0%
Population Mitotic Cells (%) [1]: 46%
Population Normal (%) [1]: 82%
Population Pyknosed Nuclei (%) [1]: 35%
Population Tubulin-Different-Phenotype (%) [1]: 36%
Total Cell Count [1]: 108
Population Apoptotic (%) [2]: 75%
Population Fragmented Nuclei (%) [2]: 9%
Population Healthy Nuclei (%) [2]: 78%
Population Hoechst High Intensity Objects (%) [2]: 7%
Population Membrane Permeable-Phenotype (%) [2]: 3%
Population Mitochondria Different-Phenotype (%) [2]: 17%
Population Mitotic Cells (%) [2]: 25%
Population Normal (%) [2]: 92%
Population Pyknosed Nuclei (%) [2]: 11%
Population Tubulin-Different-Phenotype (%) [2]: 19%
Total Cell Count [2]: 76
Population Apoptotic (%) [3]: 58%
Population Fragmented Nuclei (%) [3]: 45%
Population Healthy Nuclei (%) [3]: 9%
Population Hoechst High Intensity Objects (%) [3]: 46%
Population Membrane Permeable-Phenotype (%) [3]: 41%
Population Mitochondria Different-Phenotype (%) [3]: 8%
Population Mitotic Cells (%) [3]: 41%
Population Normal (%) [3]: 53%
Population Pyknosed Nuclei (%) [3]: 44%
Population Tubulin-Different-Phenotype (%) [3]: 50%
Total Cell Count [3]: 230
Population Apoptotic (%) [4]: 11%
Population Fragmented Nuclei (%) [4]: 8%
Population Healthy Nuclei (%) [4]: 79%
Population Hoechst High Intensity Objects (%) [4]: 4%
Population Membrane Permeable-Phenotype (%) [4]: 5%
Population Mitochondria Different-Phenotype (%) [4]: 29%
Population Mitotic Cells (%) [4]: 88%
Population Normal (%) [4]: 96%
Population Pyknosed Nuclei (%) [4]: 12%
Population Tubulin-Different-Phenotype (%) [4]: 15%
Total Cell Count [4]: 77
Population Apoptotic (%) [5]: 58%
Population Fragmented Nuclei (%) [5]: 26%
Population Healthy Nuclei (%) [5]: 47%
Population Hoechst High Intensity Objects (%) [5]: 16%
Population Membrane Permeable-Phenotype (%) [5]: 31%
Population Mitochondria Different-Phenotype (%) [5]: 0%
Population Mitotic Cells (%) [5]: 41%
Population Normal (%) [5]: 83%
Population Pyknosed Nuclei (%) [5]: 25%
Population Tubulin-Different-Phenotype (%) [5]: 40%
Total Cell Count [5]: 111
Population Apoptotic (%) [6]: 46%
Population Fragmented Nuclei (%) [6]: 15%
Population Healthy Nuclei (%) [6]: 68%
Population Hoechst High Intensity Objects (%) [6]: 4%
Population Membrane Permeable-Phenotype (%) [6]: 1%
Population Mitochondria Different-Phenotype (%) [6]: 5%
Population Mitotic Cells (%) [6]: 53%
Population Normal (%) [6]: 95%
Population Pyknosed Nuclei (%) [6]: 16%
Population Tubulin-Different-Phenotype (%) [6]: 20%
Total Cell Count [6]: 74
Population Apoptotic (%) [7]: 85%
Population Fragmented Nuclei (%) [7]: 44%
Population Healthy Nuclei (%) [7]: 6%
Population Hoechst High Intensity Objects (%) [7]: 53%
Population Membrane Permeable-Phenotype (%) [7]: 22%
Population Mitochondria Different-Phenotype (%) [7]: 0%
Population Mitotic Cells (%) [7]: 15%
Population Normal (%) [7]: 46%
Population Pyknosed Nuclei (%) [7]: 48%
Population Tubulin-Different-Phenotype (%) [7]: 27%
Total Cell Count [7]: 615
Population Apoptotic (%) [8]: 27%
Population Fragmented Nuclei (%) [8]: 14%
Population Healthy Nuclei (%) [8]: 71%
Population Hoechst High Intensity Objects (%) [8]: 3%
Population Membrane Permeable-Phenotype (%) [8]: 7%
Population Mitochondria Different-Phenotype (%) [8]: 23%
Population Mitotic Cells (%) [8]: 72%
Population Normal (%) [8]: 96%
Population Pyknosed Nuclei (%) [8]: 14%
Population Tubulin-Different-Phenotype (%) [8]: 8%
Total Cell Count [8]: 83
Population Apoptotic (%) [9]: 52%
Population Fragmented Nuclei (%) [9]: 36%
Population Healthy Nuclei (%) [9]: 39%
Population Hoechst High Intensity Objects (%) [9]: 10%
Population Membrane Permeable-Phenotype (%) [9]: 35%
Population Mitochondria Different-Phenotype (%) [9]: 2%
Population Mitotic Cells (%) [9]: 47%
Population Normal (%) [9]: 89%
Population Pyknosed Nuclei (%) [9]: 24%
Population Tubulin-Different-Phenotype (%) [9]: 32%
Total Cell Count [9]: 105
Population Apoptotic (%) [10]: 0%
Population Fragmented Nuclei (%) [10]: 24%
Population Healthy Nuclei (%) [10]: 75%
Population Membrane Permeable-Phenotype (%) [10]: 5%
Population Mitochondria Different-Phenotype (%) [10]: 6%
Population Mitotic Cells (%) [10]: 0%
Population Pyknosed Nuclei (%) [10]: 0%
Population Tubulin-Different-Phenotype (%) [10]: 20%
Total Cell Count [10]: 88
Population Apoptotic (%) [11]: 92%
Population Fragmented Nuclei (%) [11]: 44%
Population Healthy Nuclei (%) [11]: 5%
Population Hoechst High Intensity Objects (%) [11]: 59%
Population Membrane Permeable-Phenotype (%) [11]: 24%
Population Mitochondria Different-Phenotype (%) [11]: 0%
Population Mitotic Cells (%) [11]: 7%
Population Normal (%) [11]: 40%
Population Pyknosed Nuclei (%) [11]: 50%
Population Tubulin-Different-Phenotype (%) [11]: 10%
Total Cell Count [11]: 1270
Population Apoptotic (%) [12]: 100%
Population Fragmented Nuclei (%) [12]: 43%
Population Healthy Nuclei (%) [12]: 55%
Population Hoechst High Intensity Objects (%) [12]: 11%
Population Membrane Permeable-Phenotype (%) [12]: 10%
Population Mitochondria Different-Phenotype (%) [12]: 4%
Population Mitotic Cells (%) [12]: 0%
Population Normal (%) [12]: 88%
Population Pyknosed Nuclei (%) [12]: 0%
Population Tubulin-Different-Phenotype (%) [12]: 52%
Total Cell Count [12]: 139

CCN1CCN(Cc2ccc(Nc3ncc(F)c(-c4cc(F)c5nc(C)n(C(C)C)c5c4)n3)nc2)CC1.CS(=O)(=O)O
Population Apoptotic (%) [1]: 75%
Population Fragmented Nuclei (%) [1]: 39%
Population Healthy Nuclei (%) [1]: 40%
Population Hoechst High Intensity Objects (%) [1]: 15%
Population Membrane Permeable-Phenotype (%) [1]: 17%
Population Mitochondria Different-Phenotype (%) [1]: 21%
Population Mitotic Cells (%) [1]: 25%
Population Normal (%) [1]: 84%
Population Pyknosed Nuclei (%) [1]: 20%
Population Tubulin-Different-Phenotype (%) [1]: 57%
Total Cell Count [1]: 187
Population Apoptotic (%) [2]: 40%
Population Fragmented Nuclei (%) [2]: 17%
Population Healthy Nuclei (%) [2]: 67%
Population Hoechst High Intensity Objects (%) [2]: 6%
Population Membrane Permeable-Phenotype (%) [2]: 8%
Population Mitochondria Different-Phenotype (%) [2]: 91%
Population Mitotic Cells (%) [2]: 60%
Population Normal (%) [2]: 93%
Population Pyknosed Nuclei (%) [2]: 14%
Population Tubulin-Different-Phenotype (%) [2]: 97%
Total Cell Count [2]: 73
Population Apoptotic (%) [3]: 63%
Population Fragmented Nuclei (%) [3]: 40%
Population Healthy Nuclei (%) [3]: 13%
Population Hoechst High Intensity Objects (%) [3]: 17%
Population Membrane Permeable-Phenotype (%) [3]: 52%
Population Mitochondria Different-Phenotype (%) [3]: 5%
Population Mitotic Cells (%) [3]: 36%
Population Normal (%) [3]: 82%
Population Pyknosed Nuclei (%) [3]: 46%
Population Tubulin-Different-Phenotype (%) [3]: 47%
Total Cell Count [3]: 158
Population Apoptotic (%) [4]: 83%
Population Fragmented Nuclei (%) [4]: 32%
Population Healthy Nuclei (%) [4]: 22%
Population Hoechst High Intensity Objects (%) [4]: 9%
Population Membrane Permeable-Phenotype (%) [4]: 88%
Population Mitochondria Different-Phenotype (%) [4]: 94%
Population Mitotic Cells (%) [4]: 16%
Population Normal (%) [4]: 90%
Population Pyknosed Nuclei (%) [4]: 45%
Population Tubulin-Different-Phenotype (%) [4]: 100%
Total Cell Count [4]: 88
Population Apoptotic (%) [5]: 44%
Population Fragmented Nuclei (%) [5]: 39%
Population Healthy Nuclei (%) [5]: 45%
Population Hoechst High Intensity Objects (%) [5]: 21%
Population Membrane Permeable-Phenotype (%) [5]: 15%
Population Mitochondria Different-Phenotype (%) [5]: 8%
Population Mitotic Cells (%) [5]: 55%
Population Normal (%) [5]: 78%
Population Pyknosed Nuclei (%) [5]: 15%
Population Tubulin-Different-Phenotype (%) [5]: 69%
Total Cell Count [5]: 240
Population Apoptotic (%) [6]: 58%
Population Fragmented Nuclei (%) [6]: 20%
Population Healthy Nuclei (%) [6]: 61%
Population Hoechst High Intensity Objects (%) [6]: 10%
Population Membrane Permeable-Phenotype (%) [6]: 21%
Population Mitochondria Different-Phenotype (%) [6]: 85%
Population Mitotic Cells (%) [6]: 41%
Population Normal (%) [6]: 89%
Population Pyknosed Nuclei (%) [6]: 17%
Population Tubulin-Different-Phenotype (%) [6]: 87%
Total Cell Count [6]: 75
Population Apoptotic (%) [7]: 80%
Population Fragmented Nuclei (%) [7]: 45%
Population Healthy Nuclei (%) [7]: 16%
Population Hoechst High Intensity Objects (%) [7]: 25%
Population Membrane Permeable-Phenotype (%) [7]: 46%
Population Mitochondria Different-Phenotype (%) [7]: 0%
Population Mitotic Cells (%) [7]: 20%
Population Normal (%) [7]: 74%
Population Pyknosed Nuclei (%) [7]: 38%
Population Tubulin-Different-Phenotype (%) [7]: 53%
Total Cell Count [7]: 122
Population Apoptotic (%) [8]: 97%
Population Fragmented Nuclei (%) [8]: 27%
Population Healthy Nuclei (%) [8]: 13%
Population Hoechst High Intensity Objects (%) [8]: 20%
Population Membrane Permeable-Phenotype (%) [8]: 100%
Population Mitochondria Different-Phenotype (%) [8]: 87%
Population Mitotic Cells (%) [8]: 2%
Population Normal (%) [8]: 79%
Population Pyknosed Nuclei (%) [8]: 59%
Population Tubulin-Different-Phenotype (%) [8]: 100%
Total Cell Count [8]: 74
Population Apoptotic (%) [9]: 56%
Population Fragmented Nuclei (%) [9]: 43%
Population Healthy Nuclei (%) [9]: 41%
Population Hoechst High Intensity Objects (%) [9]: 37%
Population Membrane Permeable-Phenotype (%) [9]: 6%
Population Mitochondria Different-Phenotype (%) [9]: 12%
Population Mitotic Cells (%) [9]: 43%
Population Normal (%) [9]: 62%
Population Pyknosed Nuclei (%) [9]: 15%
Population Tubulin-Different-Phenotype (%) [9]: 69%
Total Cell Count [9]: 246
Population Apoptotic (%) [10]: 75%
Population Fragmented Nuclei (%) [10]: 53%
Population Healthy Nuclei (%) [10]: 43%
Population Hoechst High Intensity Objects (%) [10]: 16%
Population Membrane Permeable-Phenotype (%) [10]: 10%
Population Mitochondria Different-Phenotype (%) [10]: 5%
Population Mitotic Cells (%) [10]: 25%
Population Normal (%) [10]: 83%
Population Pyknosed Nuclei (%) [10]: 2%
Population Tubulin-Different-Phenotype (%) [10]: 61%
Total Cell Count [10]: 199
Population Apoptotic (%) [11]: 100%
Population Fragmented Nuclei (%) [11]: 69%
Population Healthy Nuclei (%) [11]: 20%
Population Hoechst High Intensity Objects (%) [11]: 33%
Population Membrane Permeable-Phenotype (%) [11]: 41%
Population Mitochondria Different-Phenotype (%) [11]: 5%
Population Mitotic Cells (%) [11]: 0%
Population Normal (%) [11]: 66%
Population Pyknosed Nuclei (%) [11]: 9%
Population Tubulin-Different-Phenotype (%) [11]: 76%
Total Cell Count [11]: 123
Population Apoptotic (%) [12]: 77%
Population Fragmented Nuclei (%) [12]: 35%
Population Healthy Nuclei (%) [12]: 50%
Population Hoechst High Intensity Objects (%) [12]: 53%
Population Membrane Permeable-Phenotype (%) [12]: 23%
Population Mitochondria Different-Phenotype (%) [12]: 38%
Population Mitotic Cells (%) [12]: 22%
Population Normal (%) [12]: 46%
Population Pyknosed Nuclei (%) [12]: 13%
Population Tubulin-Different-Phenotype (%) [12]: 52%
Total Cell Count [12]: 145
